Data: ChEMBL document CHEMBL1255304, “In vitro phenotypic susceptibility of human immunodeficiency virus type 2 clinical isolates to protease inhibitors” (Antimicrob Agents Chemother, 2008)

How the values were obtained:
[1] = system: Human immunodeficiency virus 2; test: Antiviral activity against HIV 2 subtype H expressing 10I-34E-40P-41Y-60H-63N-70T-73G-82F-89L-92E protease gene sequence from HIV2 infected patient plasma and PBMC obtained at T1 during compound treatment measured after 13 months; format: functional, organism-based; conditions: Human immunodeficiency virus 2, subtype H
How it was run: (§1)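 Virus isolated by PBMC coculture from patient samples taken before (T0) or during (T1, T2) protease inhibitor exposure, with protease genes sequenced from plasma and PBMC isolates. Susceptibility was tested in the ANRS PBMC assay, and the 50% inhibitory concentration (IC50) was reported.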

[2] = system: Human immunodeficiency virus 2; test: Antiviral activity against HIV 2 subtype A clinical isolate expressing 14H-17D-43T-68N/D protease gene sequence from HIV2 infected patient plasma and PBMC obtained before compound treatment measured after 13 months; format: functional, organism-based; conditions: Human immunodeficiency virus 2, subtype A; how it was run: as §1
[3] = system: Human immunodeficiency virus 2; test: Antiviral activity against HIV 2 subtype A clinical isolate expressing 5L/F-14Y/H-17G/D-43T-54I/M-62V/A-70R/K-71I protease gene sequence from HIV2 infected patient plasma and PBMC obtained at T1 during compound treatment measured after 13 months; format: functional, organism-based; conditions: Human immunodeficiency virus 2, subtype A; how it was run: as §1
[4] = system: Human immunodeficiency virus 2; test: Antiviral activity against HIV 2 subtype A clinical isolate expressing 14H-60K/N-65E protease gene sequence from HIV2 infected patient plasma and PBMC obtained before compound treatment measured after 13 months; format: functional, organism-based; conditions: Human immunodeficiency virus 2, subtype A; how it was run: as §1
[5] = system: Human immunodeficiency virus 2; test: Antiviral activity against HIV 2 subtype A clinical isolate expressing 54M-65E-71I-74N-90M protease gene sequence from HIV2 infected patient plasma and PBMC obtained at T1 during compound treatment measured after 13 months; format: functional, organism-based; conditions: Human immunodeficiency virus 2, subtype A; how it was run: as §1
[6] = system: Human immunodeficiency virus 2; test: Antiviral activity against HIV 2 subtype A clinical isolate expressing 10I-17D-40D-43I-46V-66V/A-70R/K protease gene sequence from HIV2 infected patient plasma and PBMC obtained before compound treatment measured after 13 months; format: functional, organism-based; conditions: Human immunodeficiency virus 2, subtype A; how it was run: as §1
[7] = system: Human immunodeficiency virus 2; test: Antiviral activity against HIV 2 subtype A clinical isolate expressing 10I-17D-40D-43I-45K/R-46V-54M-64I/V-69K/R-71V/I-90M protease gene sequence from HIV2 infected patient plasma and PBMC obtained at T1 during compound treatment measured after 13 months; format: functional, organism-based; conditions: Human immunodeficiency virus 2, subtype A; how it was run: as §1
[8] = system: Human immunodeficiency virus 2; test: Antiviral activity against HIV 2 subtype A clinical isolate expressing 14H-40D-70K-72R/K-91T/S protease gene sequence from HIV2 infected patient plasma and PBMC obtained before compound treatment measured after 13 months; format: functional, organism-based; conditions: Human immunodeficiency virus 2, subtype A; how it was run: as §1
[9] = system: Human immunodeficiency virus 2; test: Antiviral activity against HIV 2 subtype A clinical isolate expressing 10I-40D-43I-70K-82F-84V-85L-89V-90M-91T/L-98N/K protease gene sequence from HIV2 infected patient plasma and PBMC obtained at T1 during compound treatment measured after 13 months; format: functional, organism-based; conditions: Human immunodeficiency virus 2, subtype A; how it was run: as §1
[10] = system: Human immunodeficiency virus 2; test: Antiviral activity against HIV 2 subtype A clinical isolate expressing 10V/I-40D-43I-56V-70K-82F-84V-89V-90M protease gene sequence from HIV2 infected patient plasma and PBMC obtained at T2 during compound treatment measured after 3 months; format: functional, organism-based; conditions: Human immunodeficiency virus 2, subtype A; how it was run: as §1
[11] = system: Human immunodeficiency virus 2; test: Antiviral activity against HIV 2 subtype B clinical isolate expressing 14Y-61N-99L protease gene sequence from HIV2 infected patient plasma and PBMC obtained before compound treatment measured after 13 months; format: functional, organism-based; conditions: Human immunodeficiency virus 2, subtype B\r\n; how it was run: as §1
[12] = system: Human immunodeficiency virus 2; test: Antiviral activity against HIV 2 subtype B clinical isolate expressing 14Y-19P-33I-61N-71I-75M-84V-90M protease gene sequence from HIV2 infected patient plasma and PBMC obtained at T1 during compound treatment measured after 13 months; format: functional, organism-based; conditions: Human immunodeficiency virus 2, subtype B\r\n; how it was run: as §1
[13] = system: Human immunodeficiency virus 2; test: Antiviral activity against HIV 2 subtype B clinical isolate expressing 14Y-19P-61N-64V-71I-90M-95I protease gene sequence from HIV2 infected patient plasma and PBMC obtained at T2 during compound treatment measured after 3 months; format: functional, organism-based; conditions: Human immunodeficiency virus 2, subtype B\r\n; how it was run: as §1
[14] = system: Human immunodeficiency virus 2; test: Antiviral activity against HIV 2 subtype B clinical isolate expressing 12T-14Y-19P-40N-41D-61N-62I-96S-99L protease gene sequence from HIV2 infected patient plasma and PBMC obtained before compound treatment measured after 13 months; format: functional, organism-based; conditions: Human immunodeficiency virus 2, subtype B\r\n; how it was run: as §1
[15] = system: Human immunodeficiency virus 2; test: Antiviral activity against HIV 2 subtype B clinical isolate expressing 12Q-14R-17G/D-19P-61N-62I-92A protease gene sequence from HIV2 infected patient plasma and PBMC obtained before compound treatment measured after 13 months; format: functional, organism-based; conditions: Human immunodeficiency virus 2, subtype B\r\n; how it was run: as §1
[16] = system: Human immunodeficiency virus 2; test: Antiviral activity against Human immunodeficiency virus type 2 (ISOLATE ROD) after 13 months; format: functional, organism-based; conditions: Human immunodeficiency virus 2, ISOLATE ROD
How it was run: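 Reference strain ROD was tested in the ANRS PBMC assay alongside the clinical isolates, and the 50% inhibitory concentration (IC50) was reported.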

[17] = Antiviral activity against Human immunodeficiency virus type 1 (BRU ISOLATE) after […]; format: functional; conditions: Human immunodeficiency virus 1
[18] = system: Human immunodeficiency virus 2; test: Antiviral activity against HIV 2 subtype H expressing 10I-40P-41Y-60H-63N-70T-73G-89L-92E protease gene sequence from HIV2 infected patient plasma and PBMC obtained before compound treatment measured after 13 months; format: functional, organism-based; conditions: Human immunodeficiency virus 2, subtype H; how it was run: as §1

Row | SMILES | IC50 [1] [nM] | IC90 [1] [nM] | IC50 [2] [nM] | IC90 [2] [nM] | IC50 [3] [nM] | IC50 [4] [nM] | IC90 [4] [nM] | IC50 [5] [nM] | IC90 [5] [nM] | IC50 [6] [nM] | IC90 [6] [nM] | IC50 [7] [nM] | IC90 [7] [nM] | IC50 [8] [nM] | IC90 [8] [nM] | IC50 [9] [nM] | IC90 [9] [nM] | IC50 [10] [nM] | IC90 [10] [nM] | IC50 [11] [nM] | also measured
1 | Cc1cccc(C)c1OCC(=O)N[C@@H](Cc1ccccc1)[C@@H](O)C[C@H](Cc1ccccc1)NC(=O)[C@H](C(C)C)N1CCCNC1=O [LOPINAVIR] | 3200 | 8700 | 30 | 80 | 40 | 40 | 200 | 400 | 3300 | 20 | 200 | 1700 | 8500 | 20 | 80 | 100 | 800 | 100 | 1100 | 40 | IC90 [3]: 400 nM; IC90 [11]: 70 nM; IC50 [12]: 200 nM; IC90 [12]: 1500 nM; IC50 [13]: 100 nM; IC90 [13]: 900 nM; IC50 [14]: 30 nM; IC90 [14]: 100 nM; IC50 [15]: 20 nM; IC90 [15]: 200 nM; IC50 [16]: 20 nM; IC90 [16]: 70 nM; IC50 [17]: 30 nM; IC90 [17]: 100 nM; IC50 [18]: 60 nM; IC90 [18]: 500 nM
2 | CC(C)(C)NC(=O)[C@@H]1CN(Cc2cccnc2)CCN1C[C@@H](O)C[C@@H](Cc1ccccc1)C(=O)N[C@H]1c2ccccc2C[C@H]1O [INDINAVIR] | 12000 | 99000 | < 10 | < 10 | 18000 | 30 | 400 | 10000 | 82000 | 4 | 100 | 200 | 3100 | 20 | 400 | 6400 | 51000 | 11000 | 90000 | 100 | IC90 [11]: 600 nM; IC50 [12]: 3800 nM; IC90 [12]: 30000 nM; IC50 [13]: 12000 nM; IC90 [13]: 95000 nM; IC50 [14]: 4 nM; IC90 [14]: 20 nM; IC50 [15]: 400 nM; IC90 [15]: 2600 nM; IC50 [16]: 30 nM; IC90 [16]: 300 nM; IC50 [17]: 5 nM; IC90 [17]: 40 nM; IC50 [18]: 20 nM; IC90 [18]: 500 nM
3 | CCC[C@@]1(CCc2ccccc2)CC(O)=C([C@H](CC)c2cccc(NS(=O)(=O)c3ccc(C(F)(F)F)cn3)c2)C(=O)O1 [TIPRANAVIR] | 7300 | 16000 | 300 | 2200 | 6700 | 300 | 2500 | 4700 | 14000 | 300 | 2700 | 4100 | 23000 | 400 | 4200 | 2800 | 16000 | 4800 | 29000 | 400 | IC90 [3]: 26000 nM; IC90 [11]: 1700 nM; IC50 [12]: 4800 nM; IC90 [12]: 17000 nM; IC50 [13]: 4000 nM; IC90 [13]: 12000 nM; IC50 [14]: 400 nM; IC90 [14]: 3000 nM; IC50 [15]: 300 nM; IC90 [15]: 2600 nM; IC50 [16]: 400 nM; IC90 [16]: 3500 nM; IC50 [17]: 50 nM; IC90 [17]: 400 nM; IC50 [18]: 400 nM; IC90 [18]: 800 nM
4 | COC(=O)N[C@H](C(=O)N[C@@H](Cc1ccccc1)[C@@H](O)CN(Cc1ccc(-c2ccccn2)cc1)NC(=O)[C@@H](NC(=O)OC)C(C)(C)C)C(C)(C)C [ATAZANAVIR] | 1900 | 15000 | 70 | 200 | 300 | 40 | 300 | 400 | 1800 | 100 | 300 | 200 | 1800 | 40 | 200 | 40 | 1300 | 400 | 3000 | 60 | IC90 [3]: 2100 nM; IC90 [11]: 300 nM; IC50 [12]: 2200 nM; IC90 [12]: 17000 nM; IC50 [13]: 200 nM; IC90 [13]: 1400 nM; IC50 [14]: 200 nM; IC90 [14]: 400 nM; IC50 [15]: 30 nM; IC90 [15]: 300 nM; IC50 [16]: 30 nM; IC90 [16]: 100 nM; IC50 [17]: 7 nM; IC90 [17]: 30 nM; IC50 [18]: 100 nM; IC90 [18]: 500 nM
